Experimental data published in ChEMBL document CHEMBL4014264, “Benzoyltyramine Alkaloids Atalantums A-G from the Peels of Atalantia monophylla and Their Cytotoxicity against Cholangiocarcinoma Cell Lines” (J Nat Prod, 2017).

Key:
[1] = Cytotoxicity against human KKU-M214 cells assessed as reduction in cell viability after 72 hrs by SRB assay; format: functional, cell-based; conditions: KKU-M214, 72 h
Procedure, shortened: (§1)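 Cholangiocarcinoma cells seeded at (1−2) × 10^4 cells/well, grown 24 h at 37 °C, then dosed in triplicate to final 0.025−20 μg/well, with 0.1% DMSO solvent control. Starting plates read after 1 h, treated plates after 72 h, by SRB. Viability % = (OD treated day 3 − OD start)/(OD control day 3 − OD start) × 100. IC50 taken from dose–response curves.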

[2] = Cytotoxicity against human KKU-M213 cells assessed as reduction in cell viability after 72 hrs by SRB assay; format: functional, cell-based; conditions: KKU-M213, 72 h; procedure, shortened: as §1
[3] = Cytotoxicity against human KKU-M156 cells assessed as reduction in cell viability after 72 hrs by SRB assay; format: functional, cell-based; conditions: KKU-M156, 72 h; procedure, shortened: as §1
[4] = Potency index, ratio of ellipticine IC50 to compound IC50 for human KKU-M156 cells; format: functional

Q: For `CCCCCCCCCCCCCCCC(=O)OC(CC(O)/C(C)=C/COc1ccc(CCNC(=O)c2ccccc2)cc1)C(C)(C)O` (racemic), which IC50 [1] is on record?
A: The IC50 was 8.44 µM.

Q: And the IC50 [2]?
A: Its IC50 is 23.5 µM.

Q: What about the IC50 [3] of the same compound?
A: The IC50 was 1.97 µM.

Q: And the “Ratio IC50” value [4]?
A: The value was 4.7.

Q: With `CCCCCCCCCCCCCC(=O)OC(CC(OC(C)=O)C(C)(C)O)/C(C)=C/COc1ccc(CCNC(=O)c2ccccc2)cc1` (racemic) as the compound, how does the IC50 [1] read?
A: Its IC50 is 24 µM.

Q: And the IC50 [2]?
A: Its IC50 is 2.36 µM.

Q: And the IC50 [3]?
A: Its IC50 is 24.5 µM.

Q: With `CCCCCCCCCCCCCCCC(=O)OC(C)(C)C(O)CC(O)/C(C)=C/COc1ccc(CCNC(=O)c2ccccc2)cc1` (racemic) as the compound, how does the IC50 [1] read?
A: Its IC50 is 20.5 µM.

Q: What about the IC50 [2] of the same compound?
A: Its IC50 is 16.1 µM.

Q: And the IC50 [3]?
A: The IC50 was 31.5 µM.

Q: For `CCCCCCCCCCCCCCCC(=O)OC(CC(OC(C)=O)C(C)(C)O)/C(C)=C/COc1ccc(CCNC(=O)c2ccccc2)cc1` (racemic), which IC50 [1] is on record?
A: The IC50 was 3.06 µM.

Q: And the IC50 [2]?
A: Its IC50 is 34.8 µM.

Q: And the IC50 [3]?
A: Its IC50 is 22 µM.

Q: For `CC(=O)OC(CC(O)C(C)(C)O)/C(C)=C/COc1ccc(CCNC(=O)c2ccccc2)cc1` (stereo unspecified), which IC50 [1] is on record?
A: The IC50 was 44.5 µM.

Q: What about the IC50 [2] of the same compound?
A: Its IC50 is 28.8 µM.

Q: And the IC50 [3]?
A: The IC50 was 49.7 µM.

Q: Which IC50 [1] does the source give for `CCCCCCCCCCCCCCCCCC(=O)OC(CC(OC(C)=O)C(C)(C)O)/C(C)=C/COc1ccc(CCNC(=O)c2ccccc2)cc1` (racemic) here?
A: The IC50 was 12.4 µM.

Q: And the IC50 [2]?
A: The IC50 was 29.1 µM.

Q: What about the IC50 [3] of the same compound?
A: The IC50 was 24 µM.

Q: With `CC(=O)OC(CC1OC1(C)C)/C(C)=C/COc1ccc(CCNC(=O)c2ccccc2)cc1` (stereo unspecified) as the compound, how does the IC50 [1] read?
A: The IC50 was 31.5 µM.

Q: What about the IC50 [2] of the same compound?
A: Its IC50 is 11.1 µM.

Q: What about the IC50 [3] of the same compound?
A: Its IC50 is 29.1 µM.

Q: For `Cc1c2ccncc2c(C)c2c1[nH]c1ccccc12` [ELLIPTECINE], which IC50 [2] is on record?
A: Its IC50 is 6.58 µM.

Q: What does the source list for `C/C(=C\COc1ccc(CCNC(=O)c2ccccc2)cc1)C(O)CC(O)C(C)(C)O` (stereo unspecified)?
A: IC50 [1]: 11.1 µM; IC50 [2]: 25.8 µM; IC50 [3]: 26.8 µM

Q: Which IC50 [1] does the source give for `C/C(=C\COc1ccc(CCNC(=O)c2ccccc2)cc1)C1CC(O)C(C)(C)O1` (racemic) here?
A: Its IC50 is 7.37 µM.

Q: What about the IC50 [2] of the same compound?
A: Its IC50 is 12.2 µM.

Q: What about the IC50 [3] of the same compound?
A: The IC50 was 21.5 µM.

Q: For `CCCCCCCCCCCCCCCC(=O)OC(CC(O)C(C)(C)O)/C(C)=C/COc1ccc(CCNC(=O)c2ccccc2)cc1` (racemic), which IC50 [1] is on record?
A: The IC50 was 27.4 µM.

Q: And the IC50 [2]?
A: Its IC50 is 5.63 µM.

Q: What about the IC50 [3] of the same compound?
A: The IC50 was 2.8 µM.

Q: Which IC50 [1] does the source give for `CCCCCCCCCCCCCCCC(=O)OC(CC1OC1(C)C)/C(C)=C/COc1ccc(CCNC(=O)c2ccccc2)cc1` (stereo unspecified) here?
A: Its IC50 is 14.9 µM.

Q: What about the IC50 [2] of the same compound?
A: Its IC50 is 2.71 µM.

Q: And the IC50 [3]?
A: The IC50 was 21 µM.

Q: For `O=c1[nH]cc(F)c(=O)[nH]1` [FLUOROURACIL], which IC50 [1] is on record?
A: Its IC50 is 3.76 µM.
